# In ChEMBL document CHEMBL4251593, “Nontoxic combretafuranone analogues with high in vitro antibacterial activity” (Eur J Med Chem, 2018):
# pIC50: −log10 of the molar value.
# Legend:
# TERT-RPE1 [1] = assay: Cytotoxicity against human RPE1 cells assessed as reduction in cell viability after 48 hrs by ATPlite-based luminescent assay; details: RPE-1, 48 h
# How it was run: (§1)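 Cells were grown […] with 10% FBS, glutamax, NEAA and pen/strep at 37 °C, 5% CO2. Media were DMEM for RPE-1, HepG2 and BJ (BJ plus 10 ng/ml bFGF), F-12K for PC3, and IMDM for K562/HL-60. Cells were seeded at 500 per well and dosed from DMSO at 12 concentrations, 40 µM to 1 nM, in triplicate. After 48 h, intracellular ATP was read by luminescence. ED50 was obtained by variable-slope nonlinear regression.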
# BJ = assay: Cytotoxicity against human BJ cells assessed as reduction in cell viability after 48 hrs by ATPlite-based luminescent assay; how it was run: as §1
# K562 [2] = assay: Cytotoxicity against human K562 cells assessed as reduction in cell viability after 48 hrs by ATPlite-based luminescent assay; details: K562, 48 h; how it was run: as §1
# HL-60 [3] = assay: Cytotoxicity against human HL60 cells assessed as reduction in cell viability after 48 hrs by ATPlite-based luminescent assay; details: HL-60, 48 h; how it was run: as §1
# PC-3 [4] = assay: Cytotoxicity against human PC3 cells assessed as reduction in cell viability after 48 hrs by ATPlite-based luminescent assay; details: PC-3, 48 h; how it was run: as §1
# MCF7 = assay: Cytotoxicity against human MCF7 cells assessed as reduction in cell viability after 48 hrs by ATPlite-based luminescent assay; details: MCF7, 48 h
# HepG2 [5] = assay: Cytotoxicity against human HepG2 cells assessed as reduction in cell viability after 48 hrs by ATPlite-based luminescent assay; details: HepG2, 48 h; how it was run: as §1
# TERT-RPE1 [6] = assay: Induction of apoptosis in human RPE1 cells assessed as caspase 3/7 activity after 24 hrs by caspase-glo luminescent assay; assay type: cell-based; details: RPE-1, 24 h
# How it was run: (§2)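 Cells were seeded at 500 per well in their growth media and exposed to 12 concentrations from 40 µM to 1 nM, delivered from DMSO, in triplicate. After 24 h, caspase-3/7 activity was read by Caspase-Glo luminescence. Data were normalized and ED50 was fitted by variable-slope nonlinear regression.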
# K562 [7] = assay: Induction of apoptosis in human K562 cells assessed as caspase 3/7 activity after 24 hrs by caspase-glo luminescent assay; assay type: cell-based; details: K562, 24 h; how it was run: as §2
# HL-60 [8] = assay: Induction of apoptosis in human HL60 cells assessed as caspase 3/7 activity after 24 hrs by caspase-glo luminescent assay; assay type: cell-based; details: HL-60, 24 h; how it was run: as §2
# PC-3 [9] = assay: Induction of apoptosis in human PC3 cells assessed as caspase 3/7 activity after 24 hrs by caspase-glo luminescent assay; assay type: cell-based; details: PC-3, 24 h; how it was run: as §2
# HepG2 [10] = assay: Induction of apoptosis in human HepG2 cells assessed as caspase 3/7 activity after 24 hrs by caspase-glo luminescent assay; assay type: cell-based; details: HepG2, 24 h; how it was run: as §2
# Staphylococcus aureus [11] = assay: Antibacterial activity against Staphylococcus aureus ATCC 6538 after 24 hrs by microdilution assay; assay type: functional; details: ATCC 6538, 24 h
# Staphylococcus aureus [12] = assay: Antibacterial activity against methicillin-resistant Staphylococcus aureus HK5996/08 clinical isolate after 24 hrs by microdilution assay; assay type: functional; details: HK5996/08, 24 h
# [13] = test system: Staphylococcus epidermidis; assay: Antibacterial activity against Staphylococcus epidermidis HK6966/08 clinical isolate after 24 hrs by microdilution assay; assay type: functional; details: HK6966/08, 24 h
# Enterococcus sp. [14] = assay: Antibacterial activity against Enterococcus sp. HK14365/08 clinical isolate after 24 hrs by microdilution assay; assay type: functional; details: HK14365/08, 24 h
# Escherichia coli [15] = assay: Antibacterial activity against Escherichia coli ATCC 8739 after 24 hrs by microdilution assay; assay type: functional; details: ATCC 8739, 24 h
# How it was run: (§3)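 Broth microdilution in Mueller-Hinton medium buffered to pH 7.4 (±0.2), with DMSO as diluent at no more than 2% final. Compounds were tested as 2-fold serial dilutions from 2000 to 0.488 µmol/l. The inoculum was 0.5 McFarland (1.5×10^8 cfu/ml). Plates were held at 37 °C and read visually at 24 and 48 h. MIC was taken as 95% growth inhibition versus control, determined twice in duplicate.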
# Klebsiella pneumoniae [16] = assay: Antibacterial activity against Klebsiella pneumoniae HK11750/08 clinical isolate after 24 hrs by microdilution assay; assay type: functional; details: HK11750/08, 24 h
# Klebsiella pneumoniae [17] = assay: Antibacterial activity against Klebsiella pneumoniae HK14368/08 clinical isolate after 24 hrs by microdilution assay; assay type: functional; details: HK14368/08, 24 h
# Pseudomonas aeruginosa [18] = assay: Antibacterial activity against Pseudomonas aeruginosa ATCC 9027 after 24 hrs by microdilution assay; assay type: functional; details: ATCC 9027, 24 h; how it was run: as §3
# Staphylococcus aureus [19] = assay: Antibacterial activity against Staphylococcus aureus ATCC 6538 after 48 hrs by microdilution assay; assay type: functional; details: ATCC 6538, 48 h
# Staphylococcus aureus [20] = assay: Antibacterial activity against methicillin-resistant Staphylococcus aureus HK5996/08 clinical isolate after 48 hrs by microdilution assay; assay type: functional; details: HK5996/08, 48 h
# [21] = test system: Staphylococcus epidermidis; assay: Antibacterial activity against Staphylococcus epidermidis HK6966/08 clinical isolate after 48 hrs by microdilution assay; assay type: functional; details: HK6966/08, 48 h
# Enterococcus sp. [22] = assay: Antibacterial activity against Enterococcus sp. HK14365/08 clinical isolate after 48 hrs by microdilution assay; assay type: functional; details: HK14365/08, 48 h
# Escherichia coli [23] = assay: Antibacterial activity against Escherichia coli ATCC 8739 after 48 hrs by microdilution assay; assay type: functional; details: ATCC 8739, 48 h; how it was run: as §3
# Klebsiella pneumoniae [24] = assay: Antibacterial activity against Klebsiella pneumoniae HK11750/08 clinical isolate after 48 hrs by microdilution assay; assay type: functional; details: HK11750/08, 48 h
# Klebsiella pneumoniae [25] = assay: Antibacterial activity against Klebsiella pneumoniae HK14368/08 clinical isolate after 48 hrs by microdilution assay; assay type: functional; details: HK14368/08, 48 h
# Pseudomonas aeruginosa [26] = assay: Antibacterial activity against Pseudomonas aeruginosa ATCC 9027 after 48 hrs by microdilution assay; assay type: functional; details: ATCC 9027, 48 h; how it was run: as §3
Structure (SMILES),pIC50 (TERT-RPE1 [1]),pIC50 (BJ),pIC50 (K562 [2]),pIC50 (HL-60 [3]),pIC50 (PC-3 [4]),pIC50 (MCF7),pIC50 (HepG2 [5]),pIC50 (TERT-RPE1 [6]),pIC50 (K562 [7]),pIC50 (HL-60 [8]),pIC50 (PC-3 [9]),pIC50 (HepG2 [10]),MIC95 (Staphylococcus aureus [11]) [µM],MIC95 (Staphylococcus aureus [12]) [µM],MIC95 [13] [µM],MIC95 (Enterococcus sp. [14]) [µM],MIC95 (Escherichia coli [15]) [µM],MIC95 (Pseudomonas aeruginosa [18]) [µM],MIC95 (Escherichia coli [23]) [µM],MIC95 (Pseudomonas aeruginosa [26]) [µM],also measured
O=C1OCC(c2ccccc2)=C1c1ccc(F)cc1,< 4.40,< 4.40,< 4.40,< 4.40,< 4.40,< 4.40,< 4.40,< 4.40,< 4.40,< 4.40,< 4.40,< 4.40,15.6,125,125,> 500,> 500,> 500,> 500,> 500,MIC95 (Klebsiella pneumoniae [16]): > 500 µM; MIC95 (Klebsiella pneumoniae [17]): > 500 µM; MIC95 (Staphylococcus aureus [19]): 15.6 µM; MIC95 (Staphylococcus aureus [20]): 125 µM; MIC95 [21]: 125 µM; MIC95 (Enterococcus sp. [22]): > 500 µM; MIC95 (Klebsiella pneumoniae [24]): > 500 µM; MIC95 (Klebsiella pneumoniae [25]): > 500 µM
Cc1ccc(C2=C(c3ccc(Cl)c(Cl)c3)C(=O)OC2)cc1,6.27,< 4.40,6.92,6.64,< 4.40,4.81,< 4.40,5.46,< 4.40,6.27,< 4.40,< 4.40,–,–,–,–,–,–,–,–,–
COc1ccc(C2=C(c3c(Cl)cccc3Cl)C(=O)OC2)cc1,< 4.40,< 4.40,4.84,4.82,< 4.40,< 4.40,< 4.40,< 4.40,4.79,4.90,< 4.40,< 4.40,62.5,> 500,125,> 500,> 500,> 500,> 500,> 500,MIC95 (Klebsiella pneumoniae [16]): > 500 µM; MIC95 (Klebsiella pneumoniae [17]): > 500 µM; MIC95 (Staphylococcus aureus [19]): 125 µM; MIC95 (Staphylococcus aureus [20]): > 500 µM; MIC95 [21]: 250 µM; MIC95 (Enterococcus sp. [22]): > 500 µM; MIC95 (Klebsiella pneumoniae [24]): > 500 µM; MIC95 (Klebsiella pneumoniae [25]): > 500 µM
O=C1OCC(c2ccccc2)=C1c1cccc(C(F)(F)F)c1,< 4.40,< 4.40,< 4.40,< 4.40,< 4.40,< 4.40,< 4.40,< 4.40,< 4.40,< 4.40,< 4.40,< 4.40,15.6,62.5,31.2,> 500,> 500,> 500,> 500,> 500,MIC95 (Klebsiella pneumoniae [16]): > 500 µM; MIC95 (Klebsiella pneumoniae [17]): > 500 µM; MIC95 (Staphylococcus aureus [19]): 15.6 µM; MIC95 (Staphylococcus aureus [20]): 62.5 µM; MIC95 [21]: 31.2 µM; MIC95 (Enterococcus sp. [22]): > 500 µM; MIC95 (Klebsiella pneumoniae [24]): > 500 µM; MIC95 (Klebsiella pneumoniae [25]): > 500 µM
COc1ccc(C2=C(c3ccc4c(c3)OCO4)COC2=O)cc1,< 4.40,< 4.40,4.81,4.81,< 4.40,< 4.40,< 4.40,< 4.40,< 4.40,< 4.40,< 4.40,< 4.40,7.81,> 500,125,> 500,> 500,> 500,> 500,> 500,MIC95 (Klebsiella pneumoniae [16]): > 500 µM; MIC95 (Klebsiella pneumoniae [17]): > 500 µM; MIC95 (Staphylococcus aureus [19]): 15.6 µM; MIC95 (Staphylococcus aureus [20]): > 500 µM; MIC95 [21]: 500 µM; MIC95 (Enterococcus sp. [22]): > 500 µM; MIC95 (Klebsiella pneumoniae [24]): > 500 µM; MIC95 (Klebsiella pneumoniae [25]): > 500 µM
Cc1ccc(C2=C(c3cccc(Cl)c3)C(=O)OC2)cc1,6.06,< 4.40,6.68,6.32,< 4.40,< 4.40,< 4.40,< 4.40,< 4.40,< 4.40,< 4.40,< 4.40,1.95,15.6,15.6,> 500,> 500,> 500,> 500,> 500,MIC95 (Klebsiella pneumoniae [16]): > 500 µM; MIC95 (Klebsiella pneumoniae [17]): > 500 µM; MIC95 (Staphylococcus aureus [19]): 1.95 µM; MIC95 (Staphylococcus aureus [20]): 15.6 µM; MIC95 [21]: 15.6 µM; MIC95 (Enterococcus sp. [22]): > 500 µM; MIC95 (Klebsiella pneumoniae [24]): > 500 µM; MIC95 (Klebsiella pneumoniae [25]): > 500 µM
Cc1ccc(C2=C(c3ccc(Cl)cc3Cl)C(=O)OC2)cc1,6.04,< 4.40,6.72,6.57,< 4.40,4.62,< 4.40,5.00,< 4.40,6.36,< 4.40,< 4.40,–,–,–,–,–,–,–,–,–
CCc1ccc(C2=C(c3ccc(Br)cc3)C(=O)OC2)cc1,5.89,< 4.40,6.33,5.99,< 4.40,4.89,< 4.40,< 4.40,< 4.40,< 4.40,< 4.40,< 4.40,–,–,–,–,–,–,–,–,–
COc1cc(C2=C(c3ccc4c(c3)OCO4)C(=O)OC2)cc(OC)c1OC,< 4.40,< 4.40,< 4.40,< 4.40,< 4.40,< 4.40,< 4.40,< 4.40,< 4.40,< 4.40,< 4.40,< 4.40,–,–,–,–,–,–,–,–,–
O=C1OCC(c2ccc(O)cc2)=C1c1ccc(Br)cc1,< 4.40,< 4.40,< 4.40,< 4.40,< 4.40,< 4.40,< 4.40,< 4.40,< 4.40,< 4.40,< 4.40,< 4.40,–,–,–,–,–,–,–,–,–
O=C1OCC(c2ccc(Cl)cc2)=C1c1ccc(C(F)(F)F)cc1,4.83,< 4.40,< 4.40,< 4.40,< 4.40,4.91,< 4.40,< 4.40,< 4.40,< 4.40,< 4.40,< 4.40,–,–,–,–,–,–,–,–,–
CC[C@@]1(O)C(=O)OCc2c1cc1n(c2=O)Cc2cc3ccccc3nc2-1 [CAMPTOTHECIN],< 4.40,< 4.40,7.05,7.70,6.40,6.47,6.37,4.57,6.15,7.15,< 4.40,5.36,–,–,–,–,–,–,–,–,–
Cc1ccc(C2=C(c3ccccc3Cl)C(=O)OC2)cc1,5.68,< 4.40,6.11,5.98,< 4.40,< 4.40,< 4.40,4.88,< 4.40,< 4.40,< 4.40,< 4.40,–,–,–,–,–,–,–,–,–
O=C(O)c1cn(C2CC2)c2cc(N3CCNCC3)c(F)cc2c1=O [CIPROFLOXACIN],–,–,–,–,–,–,–,–,–,–,–,–,–,–,–,–,0.06,3.9,0.06,7.81,–
